Assay results from ChEMBL document CHEMBL1126622, “2-substituted 1,2-dihydro-3H-dibenz[de,h]isoquinoline-1,3-diones. A new class of antitumor agent” (J Med Chem, 1993).

What was measured:
L1210 [1] = experiment: Tested against L1210 resistant murine leukemia cells by MTT tetrazolium dye assay; type: functional, cell-based; details: Mus musculus
Summary of the method: (§1)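 Suspension L1210 cells (drug-sensitive and multidrug-resistant lines), 50 000/well, drug added day 2 from DMSO stock serially diluted in PBS pH 7.4, 10^1–10^-5 μg/mL in half-log steps, final DMSO ≤0.1%; continuous 6-day exposure at 37 °C, 5% CO2; MTT added 4 h, formazan dissolved in DMSO, A570; percent of untreated control; six wells per concentration, IC50s averaged.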

L1210 [2] = experiment: Tested against L1210 sensitive murine leukemia cells by MTT tetrazolium dye assay; type: functional, cell-based; details: Mus musculus; summary of the method: as §1
OVCAR-3 = experiment: Tested against OVCAR-3 human ovarian cancer cells by sulforhodamine B (SRB) assay; type: functional, cell-based
Summary of the method: (§2)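 Adherent UACC375 melanoma and OVCAR3 ovarian cells, SRB assay: plating and dosing as for MTT (50 000/well, 10^1–10^-5 μg/mL half-log, DMSO ≤0.1%), 8-day exposure; fixed with 10% TCA 1 h at 4 °C, stained 30 min with 0.4% SRB in 1% acetic acid, dye dissolved in 10 mM Tris base pH 10.5, OD 564 nm; six wells per concentration, IC50s averaged.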

[3] = Tested against UACC375 human melanoma cancer cells by sulforhodamine B (SRB) assay; type: functional, cell-based; details: Cancer cell lines; summary of the method: as §2
[4] = Tested for in vitro for cardiotoxicity by performing neonatal rat heart myocyte assay method; type: functional
Summary of the method: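 Neonatal rat heart myocytes exposed to drug for 1 h; cytotoxicity read as cellular ATP/protein ratio relative to untreated controls; IC50 is the 1-h concentration halving this ratio.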

[5] = Average mean for IC50 values in the four cell lines (UACC375,OVCAR3,L1210 sensitive,L1210 resistant); type: functional; design: unit not given here
Summary of the method: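 Mean of the IC50 values from the four tumor lines: UACC375 and OVCAR3 by SRB (8-day exposure), sensitive and resistant L1210 by MTT (6-day continuous exposure).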

[6] = The quotient of the IC50 is the myocytes divided by the mean IC50 in the four cell lines (UACC375,OVCAR3,L1210 sensitive,L1210 resistant); type: ADME; details: read-out: Toxicity ratio
Summary of the method: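 Ratio of the myocyte IC50 (1-h exposure, ATP/protein ratio read-out) to the mean tumor-cell IC50 across the four lines, UACC375 and OVCAR3 by SRB, sensitive and resistant L1210 by MTT.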

[7] = Acid dissociation constant was determined; type: ADME
Summary of the method: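 Hydrochloride salt (0.165 mmol) dissolved in 0.982 N HCl to give 1 mequiv acid beyond amine protonation; stirred and titrated with 0.926 N NaOH with pH-meter monitoring.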

L1210 [8] = experiment: Tested for percent increase in life span in L1210 leukemia cells after intraperitoneal dose of 30 mg/kg in mice; type: functional; details: Mus musculus, L1210, ip
Summary of the method: (§3)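 Standard NCI protocol: leukemia cells implanted intraperitoneally, with drug given ip on days 1, 5 and 9. Read-out is percent increase in life span, 100 × (treated life span − control life span)/control life span.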

L1210 [9] = experiment: Tested for percent increase in life span in L1210 leukemia cells after intraperitoneal dose of 45 mg/kg in mice; type: functional; details: Mus musculus, L1210, ip; summary of the method: as §3
B16 [10] = experiment: Tested for percent tumor growth inhibition in B16 melanoma cells after intraperitoneal dose of 30 mg/kg in mice; details: Mus musculus, B16, ip; read-out: TGI
COLO 480 = experiment: Tested against human colon carcinoma COLO 480 cell line in vitro; type: functional, cell-based
Summary of the method: (§4)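 Human colon carcinoma lines, MTT assay: 50 000 cells/well, drug added day 2 (DMSO stock diluted in PBS pH 7.4, 10^1–10^-5 μg/mL half-log steps, final DMSO ≤0.1%), 6-day exposure at 37 °C, 5% CO2; MTT 4 h, formazan in DMSO read at 570 nm vs untreated control; six wells per concentration, IC50 averaged.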

COLO 205 = experiment: Tested against human colon carcinoma COLO 205 cell line in vitro; type: functional, cell-based; summary of the method: as §4
HCT-15 = experiment: Tested against human colon carcinoma HCT 15 cell line in vitro; type: functional, cell-based; summary of the method: as §4
HT-29 = experiment: Tested against human colon carcinoma HT 29 cell line in vitro; type: functional, cell-based; summary of the method: as §4
L1210 [11] = experiment: Tested for percent increase in life span in L1210 leukemia cells after intraperitoneal dose of 15 mg/kg in mice; type: functional; details: Mus musculus, L1210, ip; summary of the method: as §3
L1210 [12] = experiment: Tested for percent increase in life span in L1210 leukemia cells after intraperitoneal dose of 5 mg/kg in mice; type: functional; details: Mus musculus, L1210, ip
Summary of the method: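 Standard NCI protocol: leukemia cells implanted intraperitoneally, with drug given ip once daily on days 1–5. Read-out is percent increase in life span, 100 × (treated life span − control life span)/control life span.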

LoVo = experiment: Tested against human colon carcinoma LoVo cell line in vitro; type: functional, cell-based; summary of the method: as §4
B16 [13] = experiment: Tested for percent tumor growth inhibition in B16 melanoma cells after intraperitoneal dose of 15 mg/kg in mice; details: Mus musculus, B16, ip; read-out: TGI

SMILES: O=C1c2cccc3cc4ccccc4c(c23)C(=O)N1c1cccnc1
- IC50 (L1210 [1]): 554 nM
- IC50 (L1210 [2]): 544 nM
- IC50 (OVCAR-3): 1940 nM
- IC50 [3]: 2490 nM
- IC50 [4]: > 25000 nM
- Average [5]: 1380
- selectivity ratio [6]: > 20

SMILES: O=C1c2cccc3cc4ccccc4c(c23)C(=O)N1Cc1cccnc1
- IC50 (L1210 [1]): 2670 nM
- IC50 (L1210 [2]): 1870 nM
- IC50 (OVCAR-3): 8020 nM
- IC50 [3]: 11400 nM
- IC50 [4]: > 25000 nM
- Average [5]: 5983
- selectivity ratio [6]: > 4

SMILES: O=C1c2cccc3cc4ccccc4c(c23)C(=O)N1CCN1CCCC1
- IC50 (L1210 [1]): 11.8 nM
- IC50 (L1210 [2]): 14.5 nM
- IC50 (OVCAR-3): 66 nM
- IC50 [3]: 39 nM
- IC50 [4]: 920 nM
- Average [5]: 33
- selectivity ratio [6]: 28

SMILES: O=C1c2cccc3cc4ccccc4c(c23)C(=O)N1N1CC1
- IC50 (L1210 [1]): 791 nM
- IC50 (L1210 [2]): 791 nM
- IC50 (OVCAR-3): 7910 nM
- IC50 [3]: 2530 nM
- Average [5]: 3006

SMILES: O=C1c2cccc3cc4ccccc4c(c23)C(=O)N1CCN1CCOCC1
- IC50 (L1210 [1]): 512 nM
- IC50 (L1210 [2]): 512 nM
- IC50 (OVCAR-3): 639 nM
- IC50 [3]: 511 nM
- IC50 [4]: > 25000 nM
- Average [5]: 544
- selectivity ratio [6]: > 50

SMILES: CN(C)CCCN1C(=O)c2cccc3cc4ccccc4c(c23)C1=O
- pKa [7]: 7.3
- IC50 (L1210 [1]): 82 nM
- IC50 (L1210 [2]): 54 nM
- IC50 (OVCAR-3): 462 nM
- IC50 [3]: 245 nM
- IC50 [4]: 11400 nM
- Average [5]: 211
- selectivity ratio [6]: 113

SMILES: CCN1CCCC(N2C(=O)c3cccc4cc5ccccc5c(c34)C2=O)C1 (stereo not drawn)
- IC50 (L1210 [1]): 609 nM
- IC50 (L1210 [2]): 635 nM
- IC50 (OVCAR-3): 1180 nM
- IC50 [3]: 1650 nM
- IC50 [4]: 8760 nM
- Average [5]: 1020
- selectivity ratio [6]: 8.3

SMILES: O=C1c2cccc3cc4ccccc4c(c23)C(=O)N1CCN1CCNCC1
- IC50 (L1210 [1]): 463 nM
- IC50 (L1210 [2]): 174 nM
- IC50 (OVCAR-3): 1970 nM
- IC50 [3]: 463 nM
- IC50 [4]: 6710 nM
- Average [5]: 767
- selectivity ratio [6]: 8.8

SMILES: CCN1CCCC1CN1C(=O)c2cccc3cc4ccccc4c(c23)C1=O (stereo not drawn)
- IC50 (L1210 [1]): 55 nM
- IC50 (L1210 [2]): 36 nM
- IC50 (OVCAR-3): 214 nM
- IC50 [3]: 119 nM
- IC50 [4]: 15200 nM
- Average [5]: 106
- selectivity ratio [6]: 143

SMILES: O=C1c2cccc3cc4ccccc4c(c23)C(=O)N1Cc1ccccn1
- IC50 (L1210 [1]): 26700 nM
- IC50 (L1210 [2]): 26700 nM
- IC50 (OVCAR-3): 17400 nM
- IC50 [3]: 12000 nM
- IC50 [4]: > 25000 nM
- Average [5]: 20722
- selectivity ratio [6]: > 1

SMILES: CN1CCCC1CCN1C(=O)c2cccc3cc4ccccc4c(c23)C1=O (stereo not drawn)
- IC50 (L1210 [1]): 56 nM
- IC50 (L1210 [2]): 51 nM
- IC50 (OVCAR-3): 203 nM
- IC50 [3]: 190 nM
- IC50 [4]: 7080 nM
- Average [5]: 125
- selectivity ratio [6]: 57

SMILES: O=C1c2cccc3cc4ccccc4c(c23)C(=O)N1CCN1CCCCC1
- IC50 (L1210 [1]): 51 nM
- IC50 (L1210 [2]): 51 nM
- IC50 (OVCAR-3): 89 nM
- IC50 [3]: 178 nM
- IC50 [4]: 10400 nM
- Average [5]: 92
- selectivity ratio [6]: 13

SMILES: O=C1c2cccc3cc4ccccc4c(c23)C(=O)N1CCNCCO
- IC50 (L1210 [1]): 41 nM
- IC50 (L1210 [2]): 18 nM
- IC50 (OVCAR-3): 81 nM
- IC50 [3]: 67 nM
- IC50 [4]: 943 nM
- Average [5]: 52
- selectivity ratio [6]: 18

SMILES: O=C1c2cccc3cc4ccccc4c(c23)C(=O)N1CCc1ccccn1
- pKa [7]: 5.4
- IC50 (L1210 [1]): 15500 nM
- IC50 (L1210 [2]): 6440 nM
- IC50 (OVCAR-3): 3870 nM
- IC50 [3]: 6440 nM
- IC50 [4]: > 25000 nM
- Average [5]: 8054
- selectivity ratio [6]: > 3

SMILES: CN(C)c1ccc(N2C(=O)c3cccc4cc5ccccc5c(c34)C2=O)cc1
- IC50 (L1210 [1]): 1790 nM
- IC50 (L1210 [2]): 187 nM
- IC50 (OVCAR-3): 16200 nM
- IC50 [3]: 4980 nM
- IC50 [4]: 37300 nM
- Average [5]: 4537
- selectivity ratio [6]: 8

SMILES: O=C1c2cccc3cc4ccccc4c(c23)C(=O)N1CCCN(CCO)CCO
- IC50 (L1210 [1]): 142 nM
- IC50 (L1210 [2]): 76 nM
- IC50 (OVCAR-3): 163 nM
- IC50 [3]: 217 nM
- IC50 [4]: 8910 nM
- Average [5]: 150
- selectivity ratio [6]: 60

SMILES: CNCCN1C(=O)c2cccc3cc4ccccc4c(c23)C1=O
- IC50 (L1210 [1]): 20.6 nM
- IC50 (L1210 [2]): 10 nM
- IC50 (OVCAR-3): 44 nM
- IC50 [3]: 59 nM
- IC50 [4]: 7060 nM
- Average [5]: 33
- selectivity ratio [6]: 211

SMILES: O=C1c2cccc3cc4ccccc4c(c23)C(=O)N1c1ncc[nH]1
- IC50 (L1210 [1]): 148 nM
- IC50 (L1210 [2]): 207 nM
- IC50 (OVCAR-3): 2430 nM
- IC50 [3]: 1620 nM
- Average [5]: 1103

SMILES: CN(C)CCN1C(=O)c2cccc3cc(N)cc(c23)C1=O [AMONAFIDE]
- pKa [7]: 7.3
- ILS at 30 mg/kg (L1210 [8]): 45%
- ILS at 45 mg/kg (L1210 [9]): 87.5%
- IC50 (L1210 [1]): 625 nM
- IC50 (L1210 [2]): 625 nM
- IC50 (OVCAR-3): 2180 nM
- IC50 [3]: 2030 nM
- IC50 [4]: 48400 nM
- Average [5]: 1365
- selectivity ratio [6]: 36
- inhibition in vivo at 30 mg/kg (B16 [10]): 23%

SMILES: CN(C)CCN1C(=O)c2cccc3cc4ccccc4c(c23)C1=O [AZONAFIDE]
- pKa [7]: 7.3
- IC50 (COLO 480): 3 nM
- IC50 (COLO 205): 36 nM
- IC50 (HCT-15): 8 nM
- IC50 (HT-29): 63 nM
- ILS at 15 mg/kg (L1210 [11]): 25%
- ILS at 30 mg/kg (L1210 [8]): 62.5%
- ILS at 45 mg/kg (L1210 [9]): 79%
- ILS at 5 mg/kg (L1210 [12]): 90%
- IC50 (L1210 [1]): 7 nM
- IC50 (L1210 [2]): 7 nM
- IC50 (LoVo): 6 nM
- IC50 (OVCAR-3): 57 nM
- IC50 [3]: 71 nM
- IC50 [4]: 1980 nM
- Average [5]: 36
- selectivity ratio [6]: 56
- inhibition in vivo at 15 mg/kg (B16 [13]): 74%
